Results of several laboratories.
Compare with care: the assays were run in different laboratories.
Target: Mitogen-activated protein kinase kinase kinase 3 (MAP3K3, Homo sapiens, UniProt Q99759)
Residues used in one study (Q99759 1-626): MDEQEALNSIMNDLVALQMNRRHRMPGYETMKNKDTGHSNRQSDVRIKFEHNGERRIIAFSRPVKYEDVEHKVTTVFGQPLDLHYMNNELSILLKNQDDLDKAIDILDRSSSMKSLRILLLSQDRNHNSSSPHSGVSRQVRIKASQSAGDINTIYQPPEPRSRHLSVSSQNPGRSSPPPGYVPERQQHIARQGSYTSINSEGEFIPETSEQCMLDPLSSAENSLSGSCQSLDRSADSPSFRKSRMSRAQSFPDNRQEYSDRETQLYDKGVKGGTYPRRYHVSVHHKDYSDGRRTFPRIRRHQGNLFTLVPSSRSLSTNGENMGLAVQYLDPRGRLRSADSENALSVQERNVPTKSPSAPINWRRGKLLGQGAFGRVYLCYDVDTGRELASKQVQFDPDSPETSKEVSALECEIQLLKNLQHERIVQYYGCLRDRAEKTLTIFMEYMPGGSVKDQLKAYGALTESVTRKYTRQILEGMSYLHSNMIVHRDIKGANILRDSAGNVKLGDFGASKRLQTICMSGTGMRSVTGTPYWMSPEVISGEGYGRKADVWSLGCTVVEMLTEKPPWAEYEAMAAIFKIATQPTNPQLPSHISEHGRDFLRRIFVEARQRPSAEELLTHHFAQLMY

COCc1c(-c2cc3cc(C)cc(OC)c3s2)c2c(N)ncnn2c1CN1CCNC(=O)C1
inhibition (cell-free assay, competition with immobilised ligand; 1 µM): 95.3%

Cn1cc(-c2cccc(N3CCc4c(sc5c4CC(C)(C)C5)C3=O)c2CO)cc(Nc2ccncn2)c1=O
inhibition (enzyme activity, inhibitor; 1 µM): 3%

Nc1ncc(-c2nc(N3CCOCC3)nc(N3CCOCC3)n2)c(C(F)F)n1
remaining binding (binding, competition with immobilised ligand; 10 µM): 72%

COc1ncccc1-c1cnn2ccc(N3CCN(C(=O)OC(C)C)CC3)nc12
remaining binding (binding, competition with immobilised ligand; 1 µM): 100%

Cn1cncc1[C@@](O)(COc1ccc(C#N)cc1-c1ccc(OC(F)(F)F)cc1)c1ccc(C#N)cc1
remaining binding (cell-free assay, competition with immobilised ligand; 1 µM): 81%

CC(C)(C)c1cc(C=C(C#N)C#N)cc(Br)c1O
remaining activity (enzyme activity, inhibitor; 0.5 µM): 118%

Cn1cc(-c2cc(F)cc(N3CCn4c(cc5c4CCCC5)C3=O)c2CO)cc(Nc2ccc(N3CCN(C4COC4)CC3)cn2)c1=O
inhibition (enzyme activity, inhibitor; 0.1 µM): 1%

O=c1[nH]c2ccccc2n1C1CCN(Cc2ccc(-c3[nH]c4cc5ncnc5cc4nc3-c3ccccc3)cc2)CC1
remaining signal (cell-free assay; 0.5 µM): 101%

Cc1nn(C)cc1-c1nc2c(N3CCN(Cc4ccc(Cl)cc4)CC3)c(Cl)cnc2[nH]1
remaining binding (binding, competition with immobilised ligand; 1 µM): 91%
